Results as given in ChEMBL document CHEMBL4261486, “2-Arylaminobenzothiazole-arylpropenone conjugates as tubulin polymerization inhibitors” (Medchemcomm, 2017).
Active and inactive are the calls of the source. The calls are words filed in the database; no cut-off is given here.

How the values were obtained:
HeLa [1] = assay: Antiproliferative activity against human HeLa cells after 48 hrs by sulforhodamine B assay; assay type: functional, cell-based
How it was run: (§1)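 Cells grown in DMEM with 10% FBS at 37 °C under 5% CO2. Plated cells were allowed 24 h before drug, then exposed continuously for 48 h at 0.01, 0.1, 1, 10 and 100 μM. Monolayers were fixed with cold 10% TCA for 1 h at 4 °C and stained with 0.057% SRB in 1% acetic acid for 30 min. Bound dye was read at 510 nm. IC50 is the 50% growth-inhibitory concentration, using time-zero and control readings.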

A549 = assay: Antiproliferative activity against human A549 cells after 48 hrs by sulforhodamine B assay; assay type: functional, cell-based; settings: A549, 48 h; how it was run: as §1
MIA PaCa-2 = assay: Antiproliferative activity against human MIAPaCa2 cells after 48 hrs by sulforhodamine B assay; assay type: functional, cell-based; settings: MIA PaCa-2, 48 h; how it was run: as §1
MDA-MB-231 = assay: Antiproliferative activity against human MDA-MB-231 cells after 48 hrs by sulforhodamine B assay; assay type: functional, cell-based; settings: MDA-MB-231, 48 h; how it was run: as §1
[2] = Inhibition of bovine brain tubulin polymerization pretreated followed by GTP addition measured at 1 min interval for 1 hr by fluorescence reporter based assay; parameters: species or system Bos taurus
How it was run: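 Bovine brain tubulin (2 mg/mL) was pre-incubated with compound at 1, 2, 3, 4 and 5 μM. The buffer was PEM (80 mM PIPES, 0.5 mM EGTA, 2 mM MgCl2, pH 6.9) with 10 μM fluorescent reporter and 1 mM GTP at 37 °C. Fluorescence (ex 360 / em 420 nm) was read every min for 1 h. IC50 was derived from these concentrations.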

HeLa [3] = assay: Induction of reactive oxygen species generation in human HeLa cells at 1 uM after 24 hrs by carboxy-DCFH-DA staining based fluorescence microscopic analysis; assay type: functional, cell-based
How it was run: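 Cells were treated with 1 μM for 24 h, then loaded with carboxy-DCFH-DA (10 μM) for 30 min at room temperature in the dark. They were resuspended in PBS at 5 × 10^4 cells per mL. DCF fluorescence was read by spectrofluorometer (ex 488 / em 525 nm per methods; 485/535 nm per legend), and images were taken by fluorescence microscopy.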

HeLa [4] = assay: Induction of apoptosis in human HeLa cells assessed as appearance of condensed nuclei after 24 hrs by Hoechst […] staining based fluorescence microscopic analysis; assay type: functional, cell-based
How it was run: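 HeLa cells, 5 × 10^4 per well, were allowed 24 h to adhere. They were then exposed to 1 μM for 24 h at 37 °C and fixed in 4% paraformaldehyde for 10 min at 4 °C. Staining was with Hoechst […] at 5 μg/mL for 30 min at room temperature. Nuclear morphology was scored by fluorescence microscopy (ex 350, em 460 nm).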

HeLa [5] = assay: Cell cycle arrest in human HeLa cells assessed as accumulation at G2/M phase at 3 uM after 24 hrs by propidium iodide staining based flow cytometry (reference value: 33.4%); assay type: functional

| SMILES | IC50 (HeLa [1]) | IC50 (A549) | IC50 (MIA PaCa-2) | IC50 (MDA-MB-231) | IC50 [2] | Activity (HeLa [3]) | Activity (HeLa [4]) | Activity (HeLa [5]) |
| --- | --- | --- | --- | --- | --- | --- | --- | --- |
| COc1ccc(C(=O)/C=C\Nc2ccc(-c3nc4cc(OC)c(OC)c(OC)c4s3)cc2)cc1F | 7.3 µM | 15.5 µM | 19.4 µM | 16.5 µM |  |  |  |  |
| COc1ccc2nc(-c3ccc(N/C=C\C(=O)c4ccc(OC)c(O)c4)cc3)sc2c1 | 6.9 µM | 12.8 µM | 21.9 µM | 18.9 µM |  |  |  |  |
| COc1ccc(C(=O)/C=C\Nc2ccc(-c3nc4cc(OC)c(OC)c(OC)c4s3)cc2C)cc1[N+](=O)[O-] | 13.4 µM | 9.1 µM | 23.4 µM | 12.4 µM |  |  |  |  |
| COc1ccc2nc(-c3ccc(N/C=C\C(=O)c4cc(OC)c(OC)c(OC)c4)cc3)sc2c1 | 14.1 µM | 12.1 µM | 31.1 µM | 19.6 µM |  |  |  |  |
| COc1ccc(C(=O)/C=C\Nc2ccc(-c3nc4cc(OC)c(OC)c(OC)c4s3)cc2C)cc1O | 11.4 µM | 15.4 µM | 15.4 µM | 12.4 µM |  |  |  |  |
| COc1cc(OC)c2sc(-c3ccc(N/C=C\C(=O)c4ccc(OC)c([N+](=O)[O-])c4)cc3)nc2c1 | 12.9 µM | 5.8 µM | 2.9 µM | 12.9 µM |  |  |  |  |
| COc1cc(OC)c2sc(-c3ccc(N/C=C\C(=O)c4cc(OC)c(OC)c([N+](=O)[O-])c4)c(C)c3)nc2c1 | 11.4 µM | 15.4 µM | 10.4 µM | 7.4 µM |  |  |  |  |
| COc1ccc(C(=O)/C=C\Nc2ccc(-c3nc4cc(OC)c(OC)c(OC)c4s3)cc2)cc1[N+](=O)[O-] | 11.4 µM | 21.2 µM | 15.9 µM | 17.1 µM |  |  |  |  |
| COc1cc(C(=O)/C=C\Nc2ccc(-c3nc4cc(OC)c(OC)c(OC)c4s3)cc2C)c(Br)c(OC)c1OC | 14.3 µM | 10.3 µM | 24.3 µM | 7.3 µM |  |  |  |  |
| COc1ccc2nc(-c3ccc(N/C=C\C(=O)c4cc(OC)c(OC)c(OC)c4)c(C)c3)sc2c1 | 16.1 µM | 11.1 µM | 10 µM | 17 µM |  |  |  |  |
| COc1cc(OC)c2sc(-c3ccc(N/C=C\C(=O)c4cc(OC)c(OC)c(OC)c4)c(C)c3)nc2c1 | 16.4 µM | 14.4 µM | 17 µM | 13.8 µM |  |  |  |  |
| COc1ccc2nc(-c3ccc(N/C=C\C(=O)c4cc(OC)c(OC)c(OC)c4Br)cc3)sc2c1 | 8.02 µM | 6 µM | 14.7 µM | 11.1 µM |  |  |  |  |
| COc1cc(C(=O)/C=C\Nc2ccc(-c3nc4cc(OC)c(OC)c(OC)c4s3)cc2)cc([N+](=O)[O-])c1OC | 7.8 µM | 11.8 µM | 15.8 µM | 9.8 µM |  |  |  |  |
| COc1cc(OC)c2sc(-c3ccc(N/C=C\C(=O)c4cc(OC)c(OC)c(OC)c4Br)c(C)c3)nc2c1 | 14.7 µM | 14 µM | 16 µM | 17.3 µM |  |  |  |  |
| COc1cc(OC)c2sc(-c3ccc(N/C=C\C(=O)c4ccc(OC)c(O)c4)cc3)nc2c1 | 12.1 µM | 10.6 µM | 11.6 µM | 7.61 µM |  |  |  |  |
| COc1cc(C(=O)/C=C\Nc2ccc(-c3nc4cc(OC)c(OC)c(OC)c4s3)cc2C)cc(OC)c1OC | 11.1 µM | 23.3 µM | 22.8 µM | 12.9 µM |  |  |  |  |
| COc1cc(OC)c2sc(-c3ccc(N/C=C\C(=O)c4ccc(OC)c(O)c4)c(C)c3)nc2c1 | 16.1 µM | 14.3 µM | 22.1 µM | 3.1 µM |  |  |  |  |
| COc1ccc(C(=O)/C=C\Nc2ccc(-c3nc4cc(OC)c(OC)c(OC)c4s3)cc2)cc1O | 14.1 µM | 23 µM | 32.8 µM | 18.1 µM |  |  |  |  |

| SMILES | IC50 (HeLa [1]) | IC50 (A549) | IC50 (MIA PaCa-2) | IC50 (MDA-MB-231) | IC50 [2] | Activity (HeLa [3]) | Activity (HeLa [4]) | Activity (HeLa [5]) |
| --- | --- | --- | --- | --- | --- | --- | --- | --- |
| COc1cc(C(=O)/C=C\Nc2ccc(-c3nc4cc(OC)c(OC)c(OC)c4s3)cc2)c(Br)c(OC)c1OC | 6.6 µM | 13.6 µM | 23.2 µM | 15.6 µM |  |  |  |  |
| COc1ccc2nc(-c3ccc(N/C=C\C(=O)c4cc(OC)c(OC)c([N+](=O)[O-])c4)c(C)c3)sc2c1 | 12.1 µM | 22.1 µM | 12 µM | 5.05 µM |  |  |  |  |
| COc1ccc2nc(-c3ccc(N/C=C\C(=O)c4ccc(OC)c([N+](=O)[O-])c4)c(C)c3)sc2c1 | 17.6 µM | 13.6 µM | 23.6 µM | 17.6 µM |  |  |  |  |
| COc1cc(OC)c2sc(-c3ccc(N/C=C\C(=O)c4cc(OC)c(OC)c([N+](=O)[O-])c4)cc3)nc2c1 | 19 µM | 13 µM | 12.7 µM | 3.06 µM |  |  |  |  |
| COC(=O)Nc1nc2cc(C(=O)c3cccs3)ccc2[nH]1 [NOCODAZOLE] | 0.84 µM | 0.82 µM | 0.91 µM | 0.71 µM | 1.8 µM | Active | Active | 87.5% |
| COc1ccc(C(=O)/C=C\Nc2ccc(-c3nc4cc(OC)c(OC)c(OC)c4s3)cc2C)cc1F | 1.2 µM | 1.69 µM | 1.8 µM | 2.9 µM |  |  |  |  |
| COc1cc(OC)c2sc(-c3ccc(N/C=C\C(=O)c4ccc(OC)c(F)c4)c(C)c3)nc2c1 | 14.7 µM | 15.3 µM | 16.3 µM | 13.3 µM |  |  |  |  |
| COc1cc(OC)c2sc(-c3ccc(N/C=C\C(=O)c4cc(OC)c(OC)c(OC)c4Br)cc3)nc2c1 | 10.3 µM | 12 µM | 19 µM | 16.1 µM |  |  |  |  |
| COc1cc(OC)c2sc(-c3ccc(N/C=C\C(=O)c4cc(OC)c(OC)c(OC)c4)cc3)nc2c1 | 17.8 µM | 21.8 µM | 26.8 µM | 15.8 µM |  |  |  |  |
| COc1ccc2nc(-c3ccc(N/C=C\C(=O)c4ccc(OC)c([N+](=O)[O-])c4)cc3)sc2c1 | 17.6 µM | 13.6 µM | 23.6 µM | 17.6 µM |  |  |  |  |
| COc1ccc2nc(-c3ccc(N/C=C\C(=O)c4cc(OC)c(OC)c(OC)c4Br)c(C)c3)sc2c1 | 13.4 µM | 6.4 µM | 23.4 µM | 9.4 µM |  |  |  |  |
| COc1cc(C(=O)/C=C\Nc2ccc(-c3nc4cc(OC)c(OC)c(OC)c4s3)cc2)cc(OC)c1OC | 5.3 µM | 15.5 µM | 29.1 µM | 16.5 µM |  |  |  |  |
| COc1cc(OC)c2sc(-c3ccc(N/C=C\C(=O)c4ccc(OC)c([N+](=O)[O-])c4)c(C)c3)nc2c1 | 9.39 µM | 12.1 µM | 13.9 µM | 10.8 µM |  |  |  |  |
| COc1cc(OC)c2sc(-c3ccc(N/C=C\C(=O)c4ccc(OC)c(F)c4)cc3)nc2c1 | 7.3 µM | 5.3 µM | 4.3 µM | 6.7 µM |  |  |  |  |
| COc1ccc2nc(-c3ccc(N/C=C\C(=O)c4cc(OC)c(OC)c([N+](=O)[O-])c4)cc3)sc2c1 | 16.1 µM | 21.6 µM | 25.6 µM | 7.61 µM |  |  |  |  |
| COc1ccc2nc(-c3ccc(N/C=C\C(=O)c4ccc(OC)c(O)c4)c(C)c3)sc2c1 | 12 µM | 18 µM | 17 µM | 14 µM |  |  |  |  |
| COc1cc(C(=O)/C=C\Nc2ccc(-c3nc4cc(OC)c(OC)c(OC)c4s3)cc2C)cc([N+](=O)[O-])c1OC | 13.1 µM | 17.4 µM | 22 µM | 12.8 µM |  |  |  |  |
